Only some compounds are listed: those with a hit (about 1.8% of all), similar ones and a draw of the others.
TLR9-MyD88 block = inhibitors of TLR9-MyD88 association in cells, primary screen, cell-based, CHO, BLA complementation, fluorescence; Toll-like receptor 9 (Homo sapiens) + Myeloid differentiation primary response protein …; inhibition, % at 4.98 µM; CCF4 FRET ratio; AID 504734, 2011; actives 0.21% (n = 340,000);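 active = inhibition above the mean over all tested compounds plus 3 SD, cut at about 21% in these data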;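 note: 0% = DMSO only wells and 100% = clavulanate BLA inhibitor control wells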
MC4R antag cAMP = MC4R antagonists of cAMP signaling, primary screen, cell-based, TR-FRET, antagonist arm of biased-ligand search; MC4R-expressing cells, MTII-stimulated cAMP, LANCE TR-FRET; Melanocortin receptor 4 (Homo sapiens), P32245; actives 0.48% (n = 360,000); inhibition, % at 6.5 µM;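 active = inhibition above its plate's cutoff, the mean of tested wells on that plate plus 3 SD, cut at about 29% in these data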;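 note: 0% = Melanotan II alone and 100% = Melanotan II plus saturating MCL0020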
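Assay system: U2OS cells stably expressing human melanocortin 4 receptor (MC4R) / Dosing: 6.5 µM / Timing: compound 30 min, challenge 1 h, detection 1 h / Measured by: Eu-cAMP/anti-cAMP TR-FRET, emission 671 nm / Replicates: singlicate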
TLR4 MyD88 comp = inhibitors of TLR4-MyD88 association in cells, primary screen, cell-based, HeLa CL3-4, BLA complementation, FRET ratio. Toll-like receptor 4 (Homo sapiens) + Myeloid differentiation primary response protein …. HeLa CL3-4 TLR4/MyD88 BLA complementation. inhibition, % at 8.4 µM. actives 0.18% (n = 200,000). AID 861, 2007; in the data active = inhibition above about 25%;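 note: 0% = vehicle and 100% = reference inhibitor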
Target sequence (O00206 whole entry, looked up): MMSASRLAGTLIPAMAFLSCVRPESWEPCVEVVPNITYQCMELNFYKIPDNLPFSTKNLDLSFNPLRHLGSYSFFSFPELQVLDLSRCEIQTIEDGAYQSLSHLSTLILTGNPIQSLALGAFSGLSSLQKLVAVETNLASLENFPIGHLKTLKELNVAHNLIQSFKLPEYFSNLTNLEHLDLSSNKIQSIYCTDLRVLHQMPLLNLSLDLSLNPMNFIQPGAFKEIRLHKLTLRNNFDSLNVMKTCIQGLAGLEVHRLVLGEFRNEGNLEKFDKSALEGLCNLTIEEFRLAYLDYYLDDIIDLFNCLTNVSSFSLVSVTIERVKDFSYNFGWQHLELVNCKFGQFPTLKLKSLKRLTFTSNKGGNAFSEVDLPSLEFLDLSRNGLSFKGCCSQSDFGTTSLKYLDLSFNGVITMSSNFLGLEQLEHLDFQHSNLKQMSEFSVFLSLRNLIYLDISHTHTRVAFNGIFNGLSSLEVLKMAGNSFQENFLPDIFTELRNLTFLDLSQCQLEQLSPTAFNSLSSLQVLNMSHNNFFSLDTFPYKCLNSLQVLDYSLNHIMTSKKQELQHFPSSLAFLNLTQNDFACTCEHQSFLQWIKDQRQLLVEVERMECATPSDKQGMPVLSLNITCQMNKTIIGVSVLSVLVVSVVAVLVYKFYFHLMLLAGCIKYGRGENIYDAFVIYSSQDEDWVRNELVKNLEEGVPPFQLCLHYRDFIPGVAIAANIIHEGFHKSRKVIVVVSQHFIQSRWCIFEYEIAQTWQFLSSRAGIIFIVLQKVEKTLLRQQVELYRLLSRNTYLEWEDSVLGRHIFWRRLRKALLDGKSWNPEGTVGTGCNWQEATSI
Target sequence (Q99836 whole entry, looked up): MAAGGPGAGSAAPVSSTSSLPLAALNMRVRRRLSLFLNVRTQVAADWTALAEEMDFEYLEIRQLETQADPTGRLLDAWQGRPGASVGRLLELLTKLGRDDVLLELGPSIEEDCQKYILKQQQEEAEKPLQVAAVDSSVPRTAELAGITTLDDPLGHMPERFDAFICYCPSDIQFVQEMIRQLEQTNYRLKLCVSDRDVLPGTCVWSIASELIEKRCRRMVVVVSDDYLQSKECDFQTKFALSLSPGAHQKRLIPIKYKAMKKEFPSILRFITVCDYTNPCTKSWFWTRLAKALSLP
MC4R ag barr = MC4R agonists recruiting beta-arrestin, primary screen, cell-based, luminescence, agonist arm of biased-ligand search. Melanocortin receptor 4 (Homo sapiens), P32245. U2OS MC4R beta-arrestin complementation; percent of melanotan II response, DMSO zero. activation, % at 8.9 µM. actives 0.98% (n = 360,000). AID 540308, 2011;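 active = activation above a per-plate cutoff, the mean activation of sample wells on that plate plus 3 SD, cut at about 8% in these data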
NOD2 RIPK2 PPI = NOD2-RIPK2 binding disruptors in cells, primary screen, fluorescence, CHO cells, BLA complementation. inhibition, % at 4.98 µM. CCF4 ratio. actives 0.38% (n = 360,000). AID 624267, 2012. Receptor-interacting serine/threonine-protein kinase 2 (Homo sapiens), O43353; in the data active = inhibition above about 21%;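 note: 0% = vehicle only and 100% = reference blocker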
NOD2 RIPK2 conf = NOD2-RIPK2 binding disruptors, retest, confirmation, fluorescence, CHO cells, BLA complementation, triplicate. shares compounds with NOD2 RIPK2 PPI. CCF4 FRET. inhibition, % at 4.98 µM. actives 70% (n = 1,200). AID 624370, 2012;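 active = mean inhibition across replicates above a set limit taken from the earlier primary screen, cut at about 21% in these data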;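 note: 0% = DMSO-only wells and the high end = clavulanate BLA-blocked wells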
NOD2 BLA counter = hits BLA reporter in NOD2-RIPK2 inhibitor counterscreen; shares compounds with NOD2 RIPK2 PPI; CHO BLA reporter, CCF4 FRET ratio; inhibition, % at 4.98 µM; actives 57% (n = 1,200);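 active = mean inhibition above the low-control mean inhibition plus three low-control SD, cut at about 11% in these data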;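 note: 0% = DMSO only wells and 100% = clavulanate high control wells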
* = called active by the depositor.

Cc1ccc(Nc2nc(N)c([N+](=O)[O-])c(NCc3ccco3)n2)cc1 was read as TLR9-MyD88 block -4, MC4R antag cAMP -6, TLR4 MyD88 comp 10, MC4R ag barr 8, NOD2 RIPK2 PPI 25*, NOD2 RIPK2 conf 8 and NOD2 BLA counter -2.
For CCOC(=O)c1ccc(NC(=O)Nc2ccon2)cc1 the results were TLR9-MyD88 block 11, MC4R antag cAMP -24, MC4R ag barr -1, NOD2 RIPK2 PPI 22*, NOD2 RIPK2 conf 21* and NOD2 BLA counter -2.
`O=[N+]([O-])C(=C1SCCS1)C(=C(Cl)Cl)N1CCCCC1` gave TLR9-MyD88 block -6, MC4R antag cAMP 3, TLR4 MyD88 comp 13, MC4R ag barr -2 and NOD2 RIPK2 PPI 3.
COc1ccc(C=NNc2ccc([N+](=O)[O-])cc2S(=O)(=O)Nc2ccccc2C(=O)O)cc1OC was read as TLR9-MyD88 block 9, MC4R antag cAMP 3, MC4R ag barr -4, NOD2 RIPK2 PPI 27*, NOD2 RIPK2 conf 36* and NOD2 BLA counter 36*.
`O=C(Cc1cccc2ccccc12)N1CCCc2ccccc21` gave TLR9-MyD88 block 0, MC4R antag cAMP -2, TLR4 MyD88 comp 10, MC4R ag barr -1, NOD2 RIPK2 PPI 24*, NOD2 RIPK2 conf 11 and NOD2 BLA counter 6.
Cc1ccc2nc(-c3ccc(-c4cccc(Cl)c4)cc3)c(NCc3ccccc3)n2c1 was read as TLR9-MyD88 block 4, MC4R antag cAMP 2, MC4R ag barr 4 and NOD2 RIPK2 PPI 12.
CCc1ccc(NC(=O)Cn2c(=O)c3cccn3c3ccccc32)cc1 was read as TLR9-MyD88 block -2, MC4R antag cAMP 8, MC4R ag barr 0, NOD2 RIPK2 PPI 22*, NOD2 RIPK2 conf 11 and NOD2 BLA counter -2.
Screening O=C(CNC(=O)c1cccc([N+](=O)[O-])c1)OCCCC(=O)c1ccc(F)cc1 returned TLR9-MyD88 block -1, MC4R antag cAMP 3, MC4R ag barr -1, NOD2 RIPK2 PPI 26*, NOD2 RIPK2 conf -8 and NOD2 BLA counter -4.
For CCCCOC(=O)C1C2CCC(O2)C1C(=O)OCC (centres undefined) the results were TLR9-MyD88 block -1, MC4R antag cAMP 0, MC4R ag barr 1 and NOD2 RIPK2 PPI -3.
Cc1ccc(NC(=O)c2csc(-c3ccccc3)c2C)cc1 was read as TLR9-MyD88 block 1, MC4R antag cAMP 5, TLR4 MyD88 comp -1, MC4R ag barr 8 and NOD2 RIPK2 PPI -5.
`O=C(N/N=C/c1[nH]c2ccccc2c1Cl)c1cccc(Br)c1` gave MC4R antag cAMP 18, MC4R ag barr 3, NOD2 RIPK2 PPI 24*, NOD2 RIPK2 conf 11 and NOD2 BLA counter 31*.
`Cc1[nH]nc(C(F)(F)F)c1N=NN1CCOCC1` gave TLR9-MyD88 block -2, MC4R antag cAMP -2, MC4R ag barr -1, NOD2 RIPK2 PPI 44*, NOD2 RIPK2 conf 12 and NOD2 BLA counter -4.
Screening CC(C)(C)[C@H](N)C(=O)N[C@H]1CCC2C3CC=C4C[C@@H](O)CC[C@]4(C)C3CC[C@@]21C (some centres undefined) returned TLR9-MyD88 block 6, MC4R antag cAMP 1, MC4R ag barr 3, NOD2 RIPK2 PPI 21*, NOD2 RIPK2 conf 22* and NOD2 BLA counter 8.
O=[N+]([O-])/C=C\c1ccc(N2CCCC2)c(F)c1 was read as TLR9-MyD88 block 13, MC4R antag cAMP 9, TLR4 MyD88 comp 13, MC4R ag barr -1, NOD2 RIPK2 PPI 31*, NOD2 RIPK2 conf 77* and NOD2 BLA counter 22*.

Screening data as filed in PubChem BioAssay.
